Measurements reported in ChEMBL document CHEMBL3259533, “A new convenient synthetic method and preliminary pharmacological characterization of triazinediones as prokineticin receptor antagonists” (Eur J Med Chem, 2014).
The source made the active and inactive calls. The calls are words filed in the database; no cut-off is given here.

Assays:
[1] = tested on: Mus musculus; assay: Analgesic activity in C57Bl/6 mouse assessed as inhibition of Bv8-induced decrease in latencies to paw withdrawal administered as intraplantar route at 48 degC after 15 to 180 mins; format: functional, organism-based
In short: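 Male C57Bl/6 mice (25–30 g), trained the preceding week. Antagonist in saline, 20 µl intraplantar, 5 min before Bv8 (63 fmol i.pl. in saline). Paw withdrawal latency from 48 °C water measured in triplicate at 15–180 min; %ΔNT = 100×(NTts−NTB)/NTB. Separate group of 5 mice per dose; EC50 with 95% confidence intervals from dose–response curves.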

[2] = tested on: Mus musculus; assay: Analgesic activity in C57Bl/6 mouse assessed as changes in basal thermal sensitivity up to 120 pmol administered as intraplantar route at 48 degC after 15 to 180 mins; format: functional, organism-based
In short: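 Male C57Bl/6 mice (25–30 g), trained in paw-immersion test the preceding week. Compound in saline, 20 µl intraplantar, up to 120 pmol. Hind paw dipped in 48 °C water; withdrawal latency measured three times at 15–180 min post-dose versus baseline (mean of last three pre-dose readings). Result as % change from baseline; 5 mice per dose.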

SMILES	EC50 [1]	Activity [2]
COc1ccc(Cn2c(NCCNC(=N)N)nc(=O)n(Cc3ccc(Br)cc3)c2=O)cc1	0.36 pmol	inactive
COc1ccc(Cn2c(=O)nc(NCCNC(=N)N)n(Cc3ccc(I)cc3)c2=O)cc1	39 pmol	inactive
COc1ccc(Cn2c(=O)nc(NCCNC(=N)N)n(Cc3ccc(C)cc3)c2=O)cc1	4.5 pmol	inactive
COc1ccc(Cn2c(NCCNC(=N)N)nc(=O)n(Cc3ccc(C)cc3)c2=O)cc1	4.4 pmol	inactive
COc1ccc(Cn2c(NCCNC(=N)N)nc(=O)n(Cc3ccc([N+](=O)[O-])cc3)c2=O)cc1	48 pmol	inactive
COc1ccc(Cn2c(NCCNC(=N)N)nc(=O)n(Cc3ccc(OC)cc3)c2=O)cc1		inactive
COc1ccc(Cn2c(NCCNC(=N)N)nc(=O)n(Cc3ccc(I)cc3)c2=O)cc1	51 pmol	inactive
COc1ccc(Cn2c(NCCNC(=N)N)nc(=O)n(Cc3ccc4c(c3)OCO4)c2=O)cc1	39 pmol	inactive
Cc1ccc(Cn2c(=O)nc(NCCNC(=N)N)n(Cc3ccc(Cl)c(Cl)c3)c2=O)cc1	5.1 pmol	inactive
COc1ccc(Cn2c(NCCNC(=N)N)nc(=O)n(Cc3ccc(F)cc3)c2=O)cc1	0.31 pmol	inactive
COc1ccc(Cn2c(=O)nc(NCCNC(=N)N)n(Cc3ccc(Cl)cc3)c2=O)cc1	4.4 pmol	inactive
COc1ccc(Cn2c(=O)nc(NCCNC(=N)N)n(Cc3ccc(F)cc3)c2=O)cc1	36 pmol	inactive
COc1ccc(Cn2c(NCCNC(=N)N)nc(=O)n(Cc3ccc(Cl)cc3)c2=O)cc1	4 pmol	inactive
COc1ccc(Cn2c(=O)nc(NCCNC(=N)N)n(Cc3ccc(C(F)(F)F)cc3)c2=O)cc1	48 pmol	inactive
COc1ccc(Cn2c(=O)nc(NCCNC(=N)N)n(Cc3ccc(Cl)c(Cl)c3)c2=O)cc1	4.5 pmol	inactive
Cc1ccc(Cn2c(NCCNC(=N)N)nc(=O)n(Cc3ccc(C(F)(F)F)cc3)c2=O)cc1	0.033 pmol	inactive
COc1ccc(Cn2c(=O)nc(NCCNC(=N)N)n(Cc3ccccc3)c2=O)cc1	63 pmol	inactive
CCc1ccc(Cn2c(=O)nc(NCCNC(=N)N)n(Cc3ccc(OC)cc3)c2=O)cc1	5.8 pmol	inactive
COc1ccc(Cn2c(NCCNC(=N)N)nc(=O)n(Cc3ccc(C(F)(F)F)cc3)c2=O)cc1	51 pmol	inactive
COc1ccc(Cn2c(=O)nc(NCCNC(=N)N)n(Cc3ccc(Br)cc3)c2=O)cc1	4.3 pmol	inactive
